Measured values reported in ChEMBL document CHEMBL1148788 (J Med Chem, 2007).
Values joined by “and” are separate entries in the source; they are usually repeats but may differ in a detail not shown here. Equal entries are not always repeated. Active and inactive are the calls of the source. No cut-off for these calls is given here.

How the values were obtained:
[1] = system: tsA201; experiment: Displacement of [3H]methyllycaconitine from chimeric alpha-7nAChR W55A/Y195A mutant /5HT3A receptor in tsA201 cells; assay type: cell-based; settings: Homo sapiens
Outline: (§1)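 tsA-201 cells transiently transfected with 4 µg WT or mutant α7/5-HT3A chimera and assayed 2 days later. Membranes washed twice at 50000g in 50 mM Tris-HCl pH 7.2. Incubated with 0.5 nM [3H]MLA and compound for 2.5 h at room temperature with shaking; nonspecific binding with 5 mM (S)-nicotine. PEI-soaked GF/C filtration, scintillation counting. Ki derived; duplicate, 3–7 experiments.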

[2] = Antagonist activity at human alpha-7 nAChR Y195A mutant coexpressed with human Ric3 in tsA201 cells by FMP assay; assay type: functional, cell-based
[3] = system: tsA201; experiment: Displacement of [3H]methyllycaconitine from chimeric alpha-7nAChR W149Y mutant/5HT3A receptor W149Y mutant in tsA201 cells; assay type: cell-based; settings: Homo sapiens; outline: as §1
[4] = system: tsA201; experiment: Displacement of [3H]methyllycaconitine from chimeric alpha-7nAChR Y93A mutant/5HT3A receptor in tsA201 cells; assay type: cell-based; settings: Homo sapiens; outline: as §1
[5] = Displacement of [3H]methyllycaconitine from chimeric alpha-7nAChR S150A mutant/5HT3A receptor in tsA201 cells; assay type: cell-based, Homo sapiens; outline: as §1
[6] = target: T1, Neuronal acetylcholine receptor subunit alpha-7 (Homo sapiens, UniProt P36544); experiment: Displacement of [3H]methyllycaconitine from human alpha-7 in tsA201 cells coexpressed with 5HT3A receptor; assay type: cell-based
Target sequence in this assay (P36544 whole entry): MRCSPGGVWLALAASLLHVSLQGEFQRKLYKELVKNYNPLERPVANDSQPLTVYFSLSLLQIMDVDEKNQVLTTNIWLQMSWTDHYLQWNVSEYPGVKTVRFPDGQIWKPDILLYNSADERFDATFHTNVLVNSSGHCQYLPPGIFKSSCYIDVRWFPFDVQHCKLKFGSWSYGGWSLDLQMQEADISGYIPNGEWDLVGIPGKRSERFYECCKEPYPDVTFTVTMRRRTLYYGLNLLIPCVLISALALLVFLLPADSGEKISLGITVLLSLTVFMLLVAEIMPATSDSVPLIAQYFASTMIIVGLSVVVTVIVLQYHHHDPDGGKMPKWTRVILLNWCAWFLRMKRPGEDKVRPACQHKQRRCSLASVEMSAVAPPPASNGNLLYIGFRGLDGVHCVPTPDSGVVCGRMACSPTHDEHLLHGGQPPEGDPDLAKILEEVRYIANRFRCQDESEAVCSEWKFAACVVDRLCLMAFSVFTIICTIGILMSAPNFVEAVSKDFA

[7] = target: T1, Neuronal acetylcholine receptor subunit alpha-7; experiment: Displacement of [3H]methyllycaconitine from chimeric alpha7nAChR/5HT3A in tsA201 cells; assay type: cell-based
Target sequence in this assay (P36544 23-502 limits assumed): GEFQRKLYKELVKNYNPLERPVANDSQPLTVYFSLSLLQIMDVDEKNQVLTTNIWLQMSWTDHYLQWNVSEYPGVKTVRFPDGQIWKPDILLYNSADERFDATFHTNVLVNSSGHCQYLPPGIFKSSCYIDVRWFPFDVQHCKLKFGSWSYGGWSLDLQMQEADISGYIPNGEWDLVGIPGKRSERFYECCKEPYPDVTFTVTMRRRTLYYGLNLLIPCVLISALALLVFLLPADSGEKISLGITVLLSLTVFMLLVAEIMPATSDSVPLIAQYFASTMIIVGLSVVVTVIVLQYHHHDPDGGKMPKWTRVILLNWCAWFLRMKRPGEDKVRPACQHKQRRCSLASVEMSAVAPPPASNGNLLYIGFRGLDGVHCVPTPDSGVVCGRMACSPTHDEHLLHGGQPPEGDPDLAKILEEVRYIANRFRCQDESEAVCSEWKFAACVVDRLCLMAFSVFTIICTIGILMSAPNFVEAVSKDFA

[8] = Displacement of [3H]methyllycaconitine from chimeric alpha-7nAChR S148A mutant /5HT3A receptor in tsA201 cells; assay type: cell-based, Homo sapiens; outline: as §1
[9] = target: T1, Neuronal acetylcholine receptor subunit alpha-7; experiment: Displacement of [3H]methyllycaconitine from alpha7 nAChR in tsA201 cells co-expressed with Ric3; assay type: cell-based
Target sequence in this assay (P36544 whole entry): as the sequence (P36544 whole entry) above

[10] = Displacement of [3H]methyllycaconitine from chimeric alpha-7nAChR K145R mutant /5HT3A receptor in tsA201 cells; assay type: cell-based, Homo sapiens; outline: as §1
[11] = Displacement of [3H]methyllycaconitine from chimeric alpha-7nAChR N107A mutant/5HT3A receptor in tsA201 cells; assay type: cell-based, Homo sapiens; outline: as §1
[12] = system: tsA201; experiment: Displacement of [3H]methyllycaconitine from chimeric alpha-7nAChR Y188A mutant/5-HT3A receptor in tsA201 cells; assay type: cell-based; settings: Homo sapiens; outline: as §1
[13] = Antagonist activity at human alpha7nAChR Y93A mutant co-expressed with human Ric3 in tsA201 cells by FMP assay; assay type: functional, cell-based
[14] = Displacement of [3H]methyllycaconitine from chimeric alpha-7nAChR D197A mutant/5HT3A receptor in tsA201 cells; assay type: cell-based, Homo sapiens; outline: as §1
[15] = Displacement of [3H]methyllycaconitine from chimeric alpha-7nAChR Y168A mutant/5HT3A receptor in tsA201 cells; assay type: cell-based, Homo sapiens; outline: as §1
[16] = Displacement of [3H]methyllycaconitine from chimeric alpha7nAChR W55Y mutant/5HT3A receptor in tsA201 cells; assay type: cell-based, Homo sapiens; outline: as §1
[17] = system: tsA201; experiment: Displacement of [3H]methyllycaconitine from chimeric alpha-7nAChR W149A mutant/5HT3A receptor in tsA201 cells; assay type: cell-based; settings: Homo sapiens; outline: as §1
[18] = Displacement of [3H]methyllycaconitine from chimeric alpha-7nAChR Y195F mutant/5HT3A receptor in tsA201 cells; assay type: cell-based, Homo sapiens; outline: as §1
[19] = Antagonist activity at human alpha7 nAChR W149Y mutant co-expressed with human Ric3 in tsA201 cells by FMP assay; assay type: functional, cell-based
[20] = target: T1, Neuronal acetylcholine receptor subunit alpha-7; experiment: Antagonist activity at human alpha-7 nAChR in tsA201 cells coexpressed with Ric3 by FMP assay; assay type: functional, cell-based
Target sequence in this assay (P36544 whole entry): as above

[21] = Displacement of [3H]methyllycaconitine from chimeric alpha-7nAChR W55A mutant /5HT3A receptor in tsA201 cells; assay type: cell-based, Homo sapiens; outline: as §1
[22] = Displacement of [3H]methyllycaconitine from chimeric alpha7nAChR R79A mutant/5HT3A receptor R79A mutant in tsA201 cells; assay type: cell-based, Homo sapiens; outline: as §1
[23] = Displacement of [3H]methyllycaconitine from chimeric alpha7nAChR K145A mutant/5HT3A receptor in tsA201 cells; assay type: cell-based, Homo sapiens; outline: as §1
[24] = Displacement of [3H]methyllycaconitine from chimeric alpha7nAChR Y195A mutant/5HT3A receptor in tsA201 cells; assay type: cell-based, Homo sapiens; outline: as §1
[25] = target: T1, Neuronal acetylcholine receptor subunit alpha-7
Target sequence in this assay (P36544 whole entry): as above

[26] = Antagonist activity at human alpha-7 nAChR Y188A mutant coexpressed with human Ric3 in tsA201 cells by FMP assay; assay type: functional, cell-based

CCN1C[C@]2(COC(=O)c3ccccc3N3C(=O)C[C@H](C)C3=O)CC[C@H](OC)[C@@]34[C@@H]5C[C@H]6[C@H](OC)[C@@H]5[C@](O)(C[C@@H]6OC)[C@](O)([C@@H](OC)[C@H]23)[C@@H]14 [METHYLLYCACONITINE]
Activity [1]: inactive
IC50 ([2]; read-out: IC50): 320 nM
IC50 ([2]; read-out: pIC50 (converted)): 324 nM
Activity [3]: inactive
Activity [4]: inactive
Ki [5]: 3.5 nM
pKi [5]: 8.45
Ki ([6]; read-out: Ki): 1.1 nM
Ki ([6]; read-out: pKi (converted)): 1 nM
Ki [7]: 1.6 nM
pKi [7]: 8.79
Ki [8]: 2.5 nM
pKi [8]: 8.6
Ki ([9]; read-out: Ki): 6.1 nM
Ki ([9]; read-out: pKi (converted)): 6.31 nM
Ki [10]: 4.3 nM
pKi [10]: 8.37
Ki [11]: 3.2 nM
pKi [11]: 8.42
Activity [12]: inactive
IC50 ([13]; read-out: IC50): 10000 nM
IC50 ([13]; read-out: pIC50 (converted)): 31600 nM
Ki [14]: 5.5 nM
pKi [14]: 8.26
Ki [15]: 1.9 nM
pKi [15]: 8.71
Ki [16]: 4.5 nM
pKi [16]: 8.35
Activity [17]: inactive
Ki [18]: 1.7 nM
pKi [18]: 8.78
IC50 ([19]; read-out: IC50): 89 nM
IC50 ([19]; read-out: pIC50 (converted)): 10000 nM
IC50 ([20]; read-out: IC50): 8.3 nM
IC50 ([20]; read-out: pIC50 (converted)): 8.32 nM
Ki [21]: 24 nM
pKi [21]: 7.62
Ki [22]: 3.5 nM
pKi [22]: 8.45
Ki [23]: 3.9 nM
pKi [23]: 8.41
Ki [24]: 13 nM
pKi [24]: 7.89
IC50 [25]: 8.3 nM and 8.32 nM
IC50 ([26]; read-out: IC50): 1800 nM
IC50 ([26]; read-out: pIC50 (converted)): 1820 nM
